ChEMBL document CHEMBL4376840, “Application of Fluorine- and Nitrogen-Walk Approaches: Defining the Structural and Functional Diversity of 2-Phenylindole Class of Cannabinoid 1 Receptor Positive Allosteric Modulators” (J Med Chem, 2020)
Activity calls are given as the source filed them. The rule behind the calls is not given here.

Columns and labels:
[1] = Half life in human liver microsomes at 1 uM up to 45 mins in presence of NADPH by LC-MS/MS analysis
[2] = test system: Mus musculus; assay: Potentiation of […] WIN55212-2-induced reduction in intraocular pressure in ocular normotensive C57BL/6J mouse assessed as change in IOP at 0.2% administered topically to eye measured after 12 hrs by tonometry; format: functional
[3] = test system: Mus musculus; assay: Reduction of intraocular pressure in ocular hypertensive NEE mouse harboring Sh3pxd2b deletion mutant at 0.2% administered topically to eye after 1 hr by tonometry; format: functional
In short: (§1)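 Ocular hypertensive NEE mice (1 bp deletion in Sh3pxd2b) received topical 0.2% compound alone. IOP change from baseline (time 0) was measured at 1, 6 and 12 h; paired t-tests.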

[4] = rat, microsomes, 1 µM
[5] = Toxicity in C57BL/6 mouse assessed as catalepsy at 0.1 to 10 mg/kg, ip after 5 mins by bar holding assay; format: organism-based; details: in vivo
In short: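 Male C57BL/6 mice were given 0.1 – 10 mg/kg compound or vehicle (1:1:18 ethanol:cremaphor:saline). Catalepsy was assessed at 5 min as % MPE with a 60 sec maximum. n = 5–6.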

[6] = Half life in rat liver microsomes at 1 uM up to 45 mins in presence of NADPH by LC-MS/MS analysis
[7] = test system: Mus musculus; assay: Reduction of intraocular pressure in ocular hypertensive NEE mouse harboring Sh3pxd2b deletion mutant at 0.2% administered topically to eye after 6 hrs by tonometry; format: functional; in short: as §1
[8] = test system: Mus musculus; assay: Potentiation of […] WIN55212-2-induced reduction in intraocular pressure in ocular normotensive C57BL/6J mouse assessed as change in IOP at 0.2% administered topically to eye measured after 6 hrs by tonometry; format: functional
[9] = buffer, pH 7.4, 2 h
[10] = test system: Mus musculus; assay: Reduction of intraocular pressure in ocular hypertensive NEE mouse harboring Sh3pxd2b deletion mutant at 0.2% administered topically to eye after 12 hrs by tonometry; format: functional, organism-based; in short: as §1
[11] = molecular target: Cannabinoid receptor 1 (Mus musculus) (UniProt P47746); assay: Positive allosteric modulation activity at CB1 receptor in C57BL/6 mouse hippocampal neurons assessed as increase in depolarization-induced suppression of excitation at 1 uM at -70 mV holding potential by whole cell patch clamp assay
[12] = test system: Mus musculus; assay: Antinociceptive activity in C57BL/6 mouse at 3 to 10 mg/kg, ip after 20 mins post treatment by warm water tail-flick assay; format: functional, organism-based
[13] = test system: Mus musculus; assay: Potentiation of […] WIN55212-2-induced reduction in intraocular pressure in ocular normotensive C57BL/6J mouse assessed as change in IOP at 0.2% administered topically to eye measured after 1 hr by tonometry; format: functional
[14] = human, microsomes, 1 µM
[15] = Toxicity in C57BL/6 mouse assessed as effect on hypothermia at 0.1 to 10 mg/kg, ip after 15 mins by thermometric method; format: organism-based; details: in vivo
In short: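 Male C57BL/6 mice were given 0.1 – 10 mg/kg compound or vehicle (1:1:18 ethanol:cremaphor:saline). Body temperature was measured at 15 min and expressed relative to vehicle (100%). n = 5–6.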

Cannabinoid receptor 1 (Mus musculus), sequence (P47746 whole entry): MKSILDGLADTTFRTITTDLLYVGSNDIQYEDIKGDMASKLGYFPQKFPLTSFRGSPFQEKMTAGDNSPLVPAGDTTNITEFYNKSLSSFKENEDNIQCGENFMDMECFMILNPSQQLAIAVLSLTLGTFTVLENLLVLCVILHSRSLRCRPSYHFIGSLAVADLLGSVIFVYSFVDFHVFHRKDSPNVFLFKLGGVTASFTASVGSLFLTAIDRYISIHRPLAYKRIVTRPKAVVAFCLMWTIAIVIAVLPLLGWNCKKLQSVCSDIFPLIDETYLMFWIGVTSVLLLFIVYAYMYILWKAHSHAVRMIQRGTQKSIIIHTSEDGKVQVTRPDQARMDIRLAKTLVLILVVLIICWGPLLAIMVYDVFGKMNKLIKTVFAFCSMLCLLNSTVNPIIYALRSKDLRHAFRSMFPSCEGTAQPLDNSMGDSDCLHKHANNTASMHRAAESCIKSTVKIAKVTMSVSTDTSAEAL

Work on `O=[N+]([O-])CC(c1ncccc1F)c1c(-c2ccccc2)[nH]c2ccccc12` (stereo not given) yielded a t1/2 [1] of 27.4 min, an Activity [2] of 0.1 mmHg and an Activity [3] of 2.5 mmHg. The CLH [4] was 556 µL/min, the Activity [5] was “Non-Toxic” and the t1/2 [6] was 4.08 min. It also gave an Activity [7] of 3.6 mmHg, an Activity [8] of -0.6 mmHg and a Kinetic_solubility [9] of 3.13 µM. The inhibition [10] was “inactive”, the Activity [11] was “Active” and the Activity [12] was “inactive”. The Activity [13] was -0.7 mmHg, the CLH [14] was 84.5 µL/min and the Activity [15] was “Non-Toxic”.
